Screens: PubChem BioAssay, several laboratories
NR2E3 ag-1 = agonists of human nuclear receptor NR2E3. actives 0.12% (n = 320,000). GST-NR2E3/biotin-RetCOR TR-FRET, 1536-well. inhibition of corepressor binding, % at 4.78 µM;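 active = percent inhibition above the cutoff of mean plus 3 SD of all tested compounds, set per screening campaign, cut at about 20% in these data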
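Material – GST-tagged NR2E3 plus biotinylated RetCOR corepressor · Quantity – NR2E3 fusion 1.35 nM · Times – 5 h incubation at 4 °C · Medium – pH 7.5 Tris-based buffer · Technique – TR-FRET, Eu(K)-anti-GST donor, streptavidin-D2 acceptor, ex 340, em 617/671 nm · Benchmarks – high control biotin, low control 0.6% DMSO · Format – 1536-well plates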
NR1D1 modulator = Rev-erb alpha (human) modulation; P20393; Rev-erbα–FITC-DNA binding, fluorescence polarization, 90 min; activity, % at 10 µM; actives 0.79% (n = 370,000); AID 1259318;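 active = activity above about 14%, limit read from the data; passing the limit was not always enough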
Target sequence (P20393 whole entry, looked up): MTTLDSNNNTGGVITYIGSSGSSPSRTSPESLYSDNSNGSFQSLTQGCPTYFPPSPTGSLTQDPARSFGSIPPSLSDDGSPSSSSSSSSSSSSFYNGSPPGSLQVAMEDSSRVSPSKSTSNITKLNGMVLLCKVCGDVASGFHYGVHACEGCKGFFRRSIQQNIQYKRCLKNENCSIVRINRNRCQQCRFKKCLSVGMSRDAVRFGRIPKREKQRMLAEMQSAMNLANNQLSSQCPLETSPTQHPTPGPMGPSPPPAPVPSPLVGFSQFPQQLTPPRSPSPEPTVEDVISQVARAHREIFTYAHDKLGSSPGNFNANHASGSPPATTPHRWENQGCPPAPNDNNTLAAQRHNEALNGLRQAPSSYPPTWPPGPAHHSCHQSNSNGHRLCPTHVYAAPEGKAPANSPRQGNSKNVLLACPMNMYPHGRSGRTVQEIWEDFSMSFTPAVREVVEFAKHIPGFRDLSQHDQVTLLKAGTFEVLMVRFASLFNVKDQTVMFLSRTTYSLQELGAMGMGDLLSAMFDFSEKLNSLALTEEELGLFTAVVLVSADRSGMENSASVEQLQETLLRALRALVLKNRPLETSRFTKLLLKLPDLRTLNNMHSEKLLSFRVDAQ
MC4R ag barr = activates human MC4R beta-arrestin recruitment | P32245 | U2OS MC4R beta-arrestin complementation, luminescence; percent of melanotan II response, DMSO zero | activation, % at 8.9 µM | actives 0.98% (n = 360,000) | AID 540308;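 active = activation above a per-plate cutoff, the mean activation of sample wells on that plate plus 3 SD, cut at about 8% in these data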
NR2E3 ag-2 = activates human NR2E3 receptor; Q9Y5X4; actives 0.35% (n = 360,000); inhibition of corepressor binding, % at 3.98 µM; AID 602229; CHO-S Gal4-NCOR/VP16-NR2E3 two-hybrid, luciferase;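 active = inhibition above the mean of all tested compounds plus 3 SD, cut at about 70% in these data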;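 also: higher means lower luciferase signal from less NR2E3 corepressor binding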
PG9 binder = binds the HIV-1 gp120 antibody PG9; TR-FRET gp120-PG9 antibody binding; inhibition, % at 6.7 µM; actives 0.43% (n = 360,000); in the data active = inhibition above about 8.5%
MC4R antag cAMP = antagonists of human melanocortin 4 receptor (MC4R) | P32245 | MC4R-expressing cells, MTII-stimulated cAMP, LANCE TR-FRET | inhibition, % at 6.5 µM | actives 0.48% (n = 360,000);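 active = inhibition above its plate's cutoff, the mean of tested wells on that plate plus 3 SD, cut at about 29% in these data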
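Assay system: U2OS-MC4R stable cell line; Also added: Melanotan II; Technique: Eu-cAMP/anti-cAMP TR-FRET, emission 671 nm; Times: 30-min compound, 1-h challenge, 1-h detection, room temperature.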
NR2E3 ag confirm = NR2E3 agonism confirmed in two-hybrid assay. inhibition, % at 3.98 µM. CHO-S mammalian two-hybrid NR2E3-NCOR, luciferase luminescence. AID 624378. actives 51% (n = 2,300). shares compounds with NR2E3 ag-2;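 active = average inhibition above a cutoff equal to the mean inhibition of all tested compounds plus one SD, cut at about 70% in these data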
VP16 counter = counter-screen for NR2E3 agonists: GAL4-VP16 reporter inhibitors. inhibition, % at 3.98 µM. actives 29% (n = 2,300). CHO-S GAL4-VP16 luciferase reporter, luminescence. AID 624379. shares compounds with NR2E3 ag-2;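 active = mean inhibition above a cutoff equal to the average over all tested compounds plus one standard deviation, cut at about 70% in these data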;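 also: luciferase from a UAS reporter driven by GAL4-VP16 transactivation; higher means less reporter light so more repression of VP16 activity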
A number is an active result. Compounds with a hit are over-represented: about 2.7% of the library has one in this group of screens.

Results for Cc1c(/C(O)=C2/C(=O)C(=O)N(CCN3CCOCC3)C2c2ccccn2)cnn1-c1ccccc1 (centres undefined) ?
NR2E3 ag-1: inactive; NR1D1 modulator: inactive; MC4R ag barr: inactive; NR2E3 ag-2: 84; PG9 binder: inactive; MC4R antag cAMP: inactive; NR2E3 ag confirm: inactive; VP16 counter: inactive

How did Cn1nnnc1SCC(=O)N1N=C(c2cccs2)CC1c1cccs1 (centres undefined) do in these assays?
NR1D1 modulator: inactive; MC4R ag barr: inactive; NR2E3 ag-2: inactive; PG9 binder: inactive; MC4R antag cAMP: inactive

How did Cc1cc(C)c(C(=O)/C=C/c2cccc3ccccc23)c(=O)[nH]1 do in these assays?
NR2E3 ag-1: inactive; NR1D1 modulator: inactive; MC4R ag barr: inactive; NR2E3 ag-2: inactive; PG9 binder: inactive; MC4R antag cAMP: inactive; NR2E3 ag confirm: inactive; VP16 counter: inactive

How did Cc1ccc(-c2n[nH]c(=O)c3ccccc23)cc1S(=O)(=O)NCCN1CCOCC1 do in these assays?
NR2E3 ag-1: inactive; NR1D1 modulator: inactive; MC4R ag barr: inactive; NR2E3 ag-2: inactive; PG9 binder: inactive; MC4R antag cAMP: inactive

What do the screens show for `Cc1cc2nc(C)n(CCCNC(=O)Nc3cccc4ccccc34)c2cc1C`?
NR2E3 ag-1: inactive; NR1D1 modulator: inactive; MC4R ag barr: inactive; NR2E3 ag-2: inactive; PG9 binder: inactive; MC4R antag cAMP: inactive; NR2E3 ag confirm: 76; VP16 counter: inactive

Results for COC(=O)C1CCN(CC(=O)Nc2sc3c(c2C#N)CCC3)CC1 ?
NR2E3 ag-1: inactive; NR1D1 modulator: inactive; MC4R ag barr: inactive; NR2E3 ag-2: inactive; PG9 binder: inactive; MC4R antag cAMP: inactive

Results for Cc1ccc(S(=O)(=O)NCc2ccncc2)cc1 ?
NR2E3 ag-1: inactive; NR1D1 modulator: inactive; MC4R ag barr: inactive; NR2E3 ag-2: 74; PG9 binder: inactive; MC4R antag cAMP: inactive; NR2E3 ag confirm: 72; VP16 counter: inactive

What do the screens show for `Cc1cccc(C)c1OCCOC(=O)c1n[nH]c2ccccc12`?
NR2E3 ag-1: inactive; NR1D1 modulator: inactive; MC4R ag barr: inactive; NR2E3 ag-2: inactive; PG9 binder: inactive; MC4R antag cAMP: inactive

How did CCc1cc(OCCCSc2nc(C)cc(=O)[nH]2)ccc1Cl do in these assays?
NR2E3 ag-1: inactive; NR1D1 modulator: inactive; MC4R ag barr: inactive; NR2E3 ag-2: inactive; PG9 binder: inactive; MC4R antag cAMP: inactive; NR2E3 ag confirm: 76; VP16 counter: inactive

How did Cc1cc(C(F)(F)F)c2c(N)c(C(=O)NCc3ccc(Cl)cc3)sc2n1 do in these assays?
NR1D1 modulator: inactive; NR2E3 ag-2: inactive; PG9 binder: inactive

How did Cc1cc(-c2ccccc2)[nH]c(=O)c1S(=O)(=O)c1ccccc1 do in these assays?
NR2E3 ag-1: inactive; NR1D1 modulator: inactive; MC4R ag barr: inactive; NR2E3 ag-2: inactive; PG9 binder: inactive; MC4R antag cAMP: inactive

Results for CCOC(=O)Cn1nc(-c2ccccc2)c(-c2ccccc2)nc1=O ?
NR2E3 ag-1: inactive; NR1D1 modulator: inactive; MC4R ag barr: inactive; NR2E3 ag-2: inactive; PG9 binder: inactive; MC4R antag cAMP: inactive

What do the screens show for `Cc1noc(C)c1COC(=O)c1ccc(F)c(S(=O)(=O)N2CCCCC2)c1`?
NR2E3 ag-1: inactive; NR1D1 modulator: inactive; MC4R ag barr: inactive; NR2E3 ag-2: inactive; PG9 binder: inactive; MC4R antag cAMP: inactive

Results for Cc1nnc(N/N=C/c2ccc(Br)cc2)n1N ?
NR2E3 ag-1: inactive; NR1D1 modulator: inactive; MC4R ag barr: inactive; NR2E3 ag-2: inactive; PG9 binder: inactive; MC4R antag cAMP: inactive; NR2E3 ag confirm: inactive; VP16 counter: inactive

Results for COc1ccc(C(=O)CN2C(=O)NC3(CCCc4ccccc43)C2=O)cc1 (centres undefined) ?
NR2E3 ag-1: inactive; NR1D1 modulator: inactive; MC4R ag barr: inactive; NR2E3 ag-2: inactive; PG9 binder: inactive; MC4R antag cAMP: inactive

Results for Cc1cc(C)cc(NC(=O)c2cccc(NC(=O)c3ccco3)c2)c1 ?
NR2E3 ag-1: inactive; NR1D1 modulator: inactive; MC4R ag barr: inactive; NR2E3 ag-2: inactive; PG9 binder: inactive; MC4R antag cAMP: inactive

How did C=Cc1ccc(C(=O)N2CCC(n3nnc4ncccc43)CC2)cc1 do in these assays?
NR1D1 modulator: inactive

How did COCCN(CC(=O)Oc1ccccc1P(=O)(OC)OC)Cc1ccccc1 do in these assays?
NR2E3 ag-1: inactive; NR1D1 modulator: inactive; MC4R ag barr: inactive; NR2E3 ag-2: inactive; PG9 binder: inactive; MC4R antag cAMP: inactive

Results for COCCCC1CCN(C(=O)c2cc(COc3ccc(C)nc3)on2)CC1 ?
NR2E3 ag-1: inactive; NR1D1 modulator: inactive; MC4R ag barr: inactive; NR2E3 ag-2: inactive; PG9 binder: inactive; MC4R antag cAMP: inactive; NR2E3 ag confirm: inactive; VP16 counter: inactive

Results for CCN(CC(=O)Nc1ccc(NC(C)=O)cc1)C(=O)/C=C/c1cn(-c2ccccc2)nc1-c1ccc(C)cc1 ?
NR2E3 ag-1: inactive; NR1D1 modulator: inactive; MC4R ag barr: inactive; NR2E3 ag-2: inactive; PG9 binder: inactive; MC4R antag cAMP: inactive

Results for Cc1ccc2cc(CN(CC3CCCO3)C(=O)Nc3ccccc3F)c3nnnn3c2c1 (centres undefined) ?
NR2E3 ag-1: inactive; NR1D1 modulator: inactive; MC4R ag barr: inactive; NR2E3 ag-2: inactive; PG9 binder: inactive; MC4R antag cAMP: inactive

Results for CC1(C(=O)Nc2ccc(Cl)c(Cl)c2)CCN1C(=O)CC(c1ccccc1)c1ccccc1 (centres undefined) ?
NR1D1 modulator: inactive; MC4R ag barr: inactive; NR2E3 ag-2: inactive; PG9 binder: inactive; MC4R antag cAMP: inactive

How did Cc1sc2nc(SCC(=O)NCc3cccs3)[nH]c(=O)c2c1C do in these assays?
NR2E3 ag-1: inactive; NR1D1 modulator: inactive; MC4R ag barr: inactive; NR2E3 ag-2: inactive; PG9 binder: inactive; MC4R antag cAMP: inactive

How did COc1ccccc1N1CCN(C(=O)C2CCCN(S(=O)(=O)c3ccc4c(c3)oc(=O)n4C)C2)CC1 (centres undefined) do in these assays?
NR2E3 ag-1: inactive; NR1D1 modulator: inactive; MC4R ag barr: inactive; NR2E3 ag-2: 85; PG9 binder: inactive; MC4R antag cAMP: inactive; NR2E3 ag confirm: inactive; VP16 counter: inactive

How did COc1ccc(-c2cnc3c(NC(C)=O)cc(-c4ccc(C(=O)NC5CC5)cc4)cn23)cc1OC do in these assays?
NR1D1 modulator: inactive; MC4R ag barr: inactive; NR2E3 ag-2: inactive; PG9 binder: inactive; MC4R antag cAMP: inactive

Results for COc1cc2c(oc(=O)c3cc(C)cc(OC)c32)c2c(C3OC(C)C(O)C(C)(O)C3O)ccc(O)c12 (centres undefined) ?
NR1D1 modulator: inactive; MC4R ag barr: inactive; NR2E3 ag-2: inactive; PG9 binder: inactive; MC4R antag cAMP: inactive; NR2E3 ag confirm: 71; VP16 counter: inactive
